Screening results as filed in PubChem BioAssay.
Shown are actives, neighbours in structure and some others; about 1.1% of the full set was active somewhere.
Furin inhibitor = human furin inhibition. P09958. purified furin, fluorogenic substrate cleavage. AID 463115. 220,000 tested, 0.061% active. inhibition, % at 20 µM or 30 µM; in the data active = inhibition above about 25%
Target sequence (P09958 108-714 limits assumed): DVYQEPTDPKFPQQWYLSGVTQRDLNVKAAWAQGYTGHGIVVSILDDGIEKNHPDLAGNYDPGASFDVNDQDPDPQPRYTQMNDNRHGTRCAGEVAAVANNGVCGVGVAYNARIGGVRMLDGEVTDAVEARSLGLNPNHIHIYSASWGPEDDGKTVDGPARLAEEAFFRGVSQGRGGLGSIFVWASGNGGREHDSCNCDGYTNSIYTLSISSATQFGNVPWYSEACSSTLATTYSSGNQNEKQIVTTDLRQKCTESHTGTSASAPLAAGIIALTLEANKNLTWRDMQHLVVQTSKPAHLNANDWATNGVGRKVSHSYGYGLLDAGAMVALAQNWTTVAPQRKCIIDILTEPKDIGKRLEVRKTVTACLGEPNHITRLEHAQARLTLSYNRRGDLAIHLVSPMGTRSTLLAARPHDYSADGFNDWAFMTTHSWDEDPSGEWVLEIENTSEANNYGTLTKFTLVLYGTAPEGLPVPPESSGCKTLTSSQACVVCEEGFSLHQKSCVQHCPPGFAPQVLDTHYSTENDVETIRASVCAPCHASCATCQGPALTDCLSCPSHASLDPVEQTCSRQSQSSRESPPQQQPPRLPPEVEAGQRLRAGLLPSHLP
thrombin 1536 = blocks human thrombin protease activity | P00734 | alpha-thrombin, Boc-VPR-AMC fluorogenic substrate cleavage | inhibition, % at 5 µM | 220,000 tested, 0.26% active;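 active = inhibition at or above 40%; inactive = inhibition below 40%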;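 note: 0% = enzyme with no compound and 100% = wells without enzyme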
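System: human alpha-thrombin protein; Compound dosing: one concentration per compound, 5 µM, with 0.2% DMSO; Timing: reaction at room temperature; Technique: AMC fluorescence, 355/460 nm; Controls: enzyme without compound as high, wells lacking enzyme as low.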
FXIa inh = inhibitors of human coagulation factor XIa. P03951. purified FXIa, Boc-Glu-Ala-Arg-AMC fluorogenic substrate. inhibition, % at 5 µM. 220,000 tested, 0.14% active. AID 798;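 active = inhibition of at least 40%; inactive = inhibition below 40%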;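 note: fluorescence of freed AMC excited at 355 nm; 0% = enzyme without compound and 100% = no enzyme blank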
FXIIa inh 1536 = inhibitors of human coagulation factor XIIa. purified FXIIa, Boc-QGR-AMC fluorogenic substrate, 2 h. P00748. 220,000 tested, 0.3% active. inhibition, % at 5 µM. AID 800; in the data active = inhibition above about 40%;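 note: 0% = enzyme with no compound and 100% = blank without enzyme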
KLK5 inh = kallikrein 5 (human) inhibition | recombinant hK5, fluorogenic AMC substrate cleavage | AID 873 | inhibition, % at 5 µM | 210,000 tested, 0.59% active | Q9Y337;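 active = inhibition of 40% or more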;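 note: 0% = enzyme controls without compound and 100% = no-enzyme blanks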
Active calls of the source: *; x = no result given.

SMILES	Furin inhibitor	thrombin 1536	FXIa inh	FXIIa inh 1536	KLK5 inh
Cc1ccc(C(=O)NCC(=O)OCC(=O)Nc2ccccc2[N+](=O)[O-])cc1	-26	-7	-21	7	-17
O=C(CCn1ccc2ccccc21)NC1CCCc2ccccc21 (stereo not drawn)	-16	-3	-3	7	-17
Cn1cc(C=O)c2cc(F)ccc21	-24	-5	-4	2	-6
CC(C)c1nc(SCc2c(F)cccc2Cl)c2c(=O)n(C)c(=O)n(C)c2n1	-20	15	10	23	65*
Cc1ccc(S(=O)(=O)/N=C/c2ccco2)cc1	-29	104*	5	31	87*
COCC(=O)n1nc(-c2ccccc2)nc1NCc1ccc(F)cc1	-21	90*	6	13	-8
Cc1c(Cl)cccc1NC(=O)Cc1ccc([N+](=O)[O-])cc1	-30	96*	-3	9	3
Cc1c(Cl)cnc(NC(=O)COC(=O)c2cccc(S(=O)(=O)N3c4ccccc4CC3C)c2)c1Cl (stereo not drawn)	-15	-13	-1	7	-19
COc1ccc(/C=N/NC(=O)CN2CCN(Cc3ccccc3)CC2)cc1Br	-24	-3	-5	7	5
CCC(C)NC(=O)CSc1nc2ccsc2c(=O)n1NC(=O)c1ccccc1 (stereo not drawn)	-14	28	20	41*	33
NNC(=O)[C@@H]1C[C@@H]1c1ccccc1	-21	-8	-2	5	-27
COc1ccc(CC(=O)Nc2ccccc2N2CCCCC2)cc1OC	-1	4	22	30	112*
CC(CN1C(C)CCCC1C)OC(=O)c1ccccc1Cl (stereo not drawn)	-10	-4	1	5	0
COC(=O)CCCCCCCCC(O)CN(C)C (stereo not drawn)	-2	1	3	7	2
CCc1cc(C(c2ccccn2)N2CCN(C)CC2)c(NC(=O)c2ccccc2)s1 (stereo not drawn)	25*	-4	27	23	10
CCN1CCN(C2=CC3=CC(=C(C#N)C#N)CCC3CC2)CC1 (stereo not drawn)	28*	15	10	17	6
COC(=O)c1ccccc1NC(=O)C1CC(=O)N(c2ccc(C)c(C)c2)C1 (stereo not drawn)	-10	1	1	10	-26
CCOC(=O)C1C(C(=O)Nc2cccc(C(F)(F)F)c2)C1C(=O)NC(C)C (stereo not drawn)	-6	19	39	34	53*
COc1ccccc1C1C=C(c2ccc(Cl)cc2)Nc2nc(NS(C)(=O)=O)nn21 (stereo not drawn)	-17	-2	2	9	-39
CN(CC(=O)Nc1ccccc1C(F)(F)F)C(=O)COc1ncnc2ccccc12	-19	-10	-3	2	-11
CCC(=O)N(CCc1ccc(S(N)(=O)=O)cc1)C1CC(=O)N(c2ccc(OC)cc2)C1=O (stereo not drawn)	-17	-9	-1	8	-4
CCC(CC)c1nnc(NC(=O)CCN2C(=O)c3ccccc3C2=O)s1	-20	27	4	25	53*
Cn1ncc(Oc2ccc([N+](=O)[O-])cc2)c(Cl)c1=O	-9	-1	25	42*	71*
COc1ccc(NC(=O)Nc2nc(C)cc(C)n2)c(OC)c1	-8	-12	-4	-1	-2
COc1ccc(NC(=O)Cc2ccccc2F)cn1	-8	50*	23	13	15
SMILES	Furin inhibitor	thrombin 1536	FXIa inh	FXIIa inh 1536	KLK5 inh
CC(c1ccccc1)n1c(-c2ccncc2)n[nH]c1=S (stereo not drawn)	-18	4	-7	4	-16
COc1ccc(CN2C(=O)c3ccccc3C2C(=O)NC2CCCCCC2)c(OC)c1 (stereo not drawn)	-9	47*	31	33	22
COc1ccc(C(=O)Nc2ccccc2C(=O)NCc2ccco2)cc1OC	-7	22	4	7	42*
Cc1ccc2nc(NC(=O)C3CCCN(S(=O)(=O)c4cccc5nsnc45)C3)sc2c1 (stereo not drawn)	-18	15	17	45*	31
CC1CC(C)CN(S(=O)(=O)c2ccc(C(=O)N3CCN(c4ccccc4)CC3)cc2)C1 (stereo not drawn)	-12	4	1	5	40*
C/C(Cc1ccccc1)=N\NC(=O)CNC(=O)/C=C\c1ccccc1	-6	10	51*	24	113*
CC(c1ccc(F)cc1)n1c(-c2cccs2)n[nH]c1=S (stereo not drawn)	3	33	35	x	71*
Cc1ccc(Cn2c(=N)c(C(=O)NCc3ccco3)cc3c(=O)n4ccccc4nc32)cc1	-24	20	13	19	41*
